How the values were obtained:
[1] = biological target: T1, Type II restriction enzyme ScaI (Streptomyces caespitosus, UniProt O52691); test: Inhibition of Streptomyces caespitosus Sca 1 assessed as undigested supercoiled pBR322 DNA concentration
T1 sequence (O52691 whole entry): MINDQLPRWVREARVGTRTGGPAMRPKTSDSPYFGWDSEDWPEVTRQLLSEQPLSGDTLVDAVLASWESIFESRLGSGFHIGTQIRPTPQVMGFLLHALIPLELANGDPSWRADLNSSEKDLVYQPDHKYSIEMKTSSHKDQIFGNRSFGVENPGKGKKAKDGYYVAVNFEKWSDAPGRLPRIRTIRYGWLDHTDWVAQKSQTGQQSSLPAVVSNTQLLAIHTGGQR
Method in brief: (§1)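 Restriction enzyme or nuclease activity followed as the remaining undigested supercoiled pBR322 DNA (or RNA) after reaction.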

[2] = biological target: Telomerase reverse transcriptase (Homo sapiens, UniProt O14746); test: Inhibition of telomerase from human COLO201 cell
Chain of Telomerase reverse transcriptase (O14746 whole entry): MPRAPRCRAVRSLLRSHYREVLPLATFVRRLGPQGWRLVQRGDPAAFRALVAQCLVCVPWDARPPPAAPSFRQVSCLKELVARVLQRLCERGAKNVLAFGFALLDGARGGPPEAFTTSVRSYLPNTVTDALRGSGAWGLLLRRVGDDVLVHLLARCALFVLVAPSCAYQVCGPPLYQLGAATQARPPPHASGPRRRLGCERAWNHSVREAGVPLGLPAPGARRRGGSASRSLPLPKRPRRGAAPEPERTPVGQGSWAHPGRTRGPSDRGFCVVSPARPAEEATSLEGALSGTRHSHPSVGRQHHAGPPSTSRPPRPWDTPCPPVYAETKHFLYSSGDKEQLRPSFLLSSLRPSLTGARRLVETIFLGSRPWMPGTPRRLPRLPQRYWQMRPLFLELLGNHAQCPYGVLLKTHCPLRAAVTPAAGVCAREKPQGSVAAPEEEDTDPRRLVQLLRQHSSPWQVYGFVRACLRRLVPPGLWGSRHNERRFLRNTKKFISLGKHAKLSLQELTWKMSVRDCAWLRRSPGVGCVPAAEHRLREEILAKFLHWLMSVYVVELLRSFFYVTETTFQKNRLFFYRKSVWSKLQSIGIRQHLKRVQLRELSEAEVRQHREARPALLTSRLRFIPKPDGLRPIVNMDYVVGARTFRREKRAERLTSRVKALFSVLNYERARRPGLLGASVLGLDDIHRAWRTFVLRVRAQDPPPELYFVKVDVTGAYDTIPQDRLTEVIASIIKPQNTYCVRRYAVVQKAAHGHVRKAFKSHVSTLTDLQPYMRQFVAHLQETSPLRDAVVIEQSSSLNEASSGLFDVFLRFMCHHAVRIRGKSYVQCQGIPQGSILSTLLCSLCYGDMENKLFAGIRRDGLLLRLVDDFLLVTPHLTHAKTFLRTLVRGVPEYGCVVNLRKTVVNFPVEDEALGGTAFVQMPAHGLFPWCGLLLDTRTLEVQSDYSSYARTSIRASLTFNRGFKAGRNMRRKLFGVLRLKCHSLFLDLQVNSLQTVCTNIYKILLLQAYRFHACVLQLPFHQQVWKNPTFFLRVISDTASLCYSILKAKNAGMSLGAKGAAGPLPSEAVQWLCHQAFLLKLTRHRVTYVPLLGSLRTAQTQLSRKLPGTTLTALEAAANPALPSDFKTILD

[3] = Inhibition of wheat germ topoisomerase 1 assessed as conversion of supercoiled pBR322 DNA to relaxed form; design: species or system Triticum aestivum
DNA topoisomerase 1 = biological target: T2, DNA topoisomerase 1 (Chlorocebus aethiops, UniProt Q7YR26); test: Inhibition topoisomerase 1 in african green monkey Vero cells assessed as conversion of supercoiled pBR322 DNA to relaxed form; format: cell-based, Chlorocebus sabaeus
T2 sequence (Q7YR26 whole entry): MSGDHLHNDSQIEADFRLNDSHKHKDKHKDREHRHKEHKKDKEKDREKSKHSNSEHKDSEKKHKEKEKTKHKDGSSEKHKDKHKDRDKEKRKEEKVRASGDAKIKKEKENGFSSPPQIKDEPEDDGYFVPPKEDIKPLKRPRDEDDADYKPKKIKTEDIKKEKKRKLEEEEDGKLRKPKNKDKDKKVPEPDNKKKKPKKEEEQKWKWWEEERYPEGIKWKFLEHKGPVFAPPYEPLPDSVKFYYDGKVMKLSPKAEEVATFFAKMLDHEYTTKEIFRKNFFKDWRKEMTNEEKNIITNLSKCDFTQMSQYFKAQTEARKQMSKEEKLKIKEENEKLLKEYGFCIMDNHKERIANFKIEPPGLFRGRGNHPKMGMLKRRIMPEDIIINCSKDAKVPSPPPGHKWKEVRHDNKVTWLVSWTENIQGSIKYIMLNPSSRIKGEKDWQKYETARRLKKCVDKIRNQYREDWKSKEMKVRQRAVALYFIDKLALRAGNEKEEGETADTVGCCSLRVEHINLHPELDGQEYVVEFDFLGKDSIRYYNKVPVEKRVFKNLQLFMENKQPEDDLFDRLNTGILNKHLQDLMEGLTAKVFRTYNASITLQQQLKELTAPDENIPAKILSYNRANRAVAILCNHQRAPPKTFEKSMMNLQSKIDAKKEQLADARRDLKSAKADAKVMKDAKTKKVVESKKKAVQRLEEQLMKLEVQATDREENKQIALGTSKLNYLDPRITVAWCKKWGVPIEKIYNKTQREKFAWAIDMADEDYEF
Method in brief: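 Enzyme source: Vero or NIH3T3 cells cultured 5 days, washed in PBS and pelleted (1 × 10^6 cells). Lysed 30 min on ice in 200 µL buffer (10 mM Tris-HCl pH 7.5, MgCl2, EGTA, AEBSF, β-mercaptoethanol, 0.5% CHAPS, 10% glycerin); the cleared supernatant relaxed supercoiled pBR322. Gel densitometry; IC50 is the amount halving activity.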

[4] = biological target: DNA topoisomerase 2-alpha (Homo sapiens, UniProt P11388); test: Inhibition human placenta topoisomerase 2 assessed as conversion of supercoiled pBR322 DNA to relaxed form
Chain of DNA topoisomerase 2-alpha (P11388 whole entry): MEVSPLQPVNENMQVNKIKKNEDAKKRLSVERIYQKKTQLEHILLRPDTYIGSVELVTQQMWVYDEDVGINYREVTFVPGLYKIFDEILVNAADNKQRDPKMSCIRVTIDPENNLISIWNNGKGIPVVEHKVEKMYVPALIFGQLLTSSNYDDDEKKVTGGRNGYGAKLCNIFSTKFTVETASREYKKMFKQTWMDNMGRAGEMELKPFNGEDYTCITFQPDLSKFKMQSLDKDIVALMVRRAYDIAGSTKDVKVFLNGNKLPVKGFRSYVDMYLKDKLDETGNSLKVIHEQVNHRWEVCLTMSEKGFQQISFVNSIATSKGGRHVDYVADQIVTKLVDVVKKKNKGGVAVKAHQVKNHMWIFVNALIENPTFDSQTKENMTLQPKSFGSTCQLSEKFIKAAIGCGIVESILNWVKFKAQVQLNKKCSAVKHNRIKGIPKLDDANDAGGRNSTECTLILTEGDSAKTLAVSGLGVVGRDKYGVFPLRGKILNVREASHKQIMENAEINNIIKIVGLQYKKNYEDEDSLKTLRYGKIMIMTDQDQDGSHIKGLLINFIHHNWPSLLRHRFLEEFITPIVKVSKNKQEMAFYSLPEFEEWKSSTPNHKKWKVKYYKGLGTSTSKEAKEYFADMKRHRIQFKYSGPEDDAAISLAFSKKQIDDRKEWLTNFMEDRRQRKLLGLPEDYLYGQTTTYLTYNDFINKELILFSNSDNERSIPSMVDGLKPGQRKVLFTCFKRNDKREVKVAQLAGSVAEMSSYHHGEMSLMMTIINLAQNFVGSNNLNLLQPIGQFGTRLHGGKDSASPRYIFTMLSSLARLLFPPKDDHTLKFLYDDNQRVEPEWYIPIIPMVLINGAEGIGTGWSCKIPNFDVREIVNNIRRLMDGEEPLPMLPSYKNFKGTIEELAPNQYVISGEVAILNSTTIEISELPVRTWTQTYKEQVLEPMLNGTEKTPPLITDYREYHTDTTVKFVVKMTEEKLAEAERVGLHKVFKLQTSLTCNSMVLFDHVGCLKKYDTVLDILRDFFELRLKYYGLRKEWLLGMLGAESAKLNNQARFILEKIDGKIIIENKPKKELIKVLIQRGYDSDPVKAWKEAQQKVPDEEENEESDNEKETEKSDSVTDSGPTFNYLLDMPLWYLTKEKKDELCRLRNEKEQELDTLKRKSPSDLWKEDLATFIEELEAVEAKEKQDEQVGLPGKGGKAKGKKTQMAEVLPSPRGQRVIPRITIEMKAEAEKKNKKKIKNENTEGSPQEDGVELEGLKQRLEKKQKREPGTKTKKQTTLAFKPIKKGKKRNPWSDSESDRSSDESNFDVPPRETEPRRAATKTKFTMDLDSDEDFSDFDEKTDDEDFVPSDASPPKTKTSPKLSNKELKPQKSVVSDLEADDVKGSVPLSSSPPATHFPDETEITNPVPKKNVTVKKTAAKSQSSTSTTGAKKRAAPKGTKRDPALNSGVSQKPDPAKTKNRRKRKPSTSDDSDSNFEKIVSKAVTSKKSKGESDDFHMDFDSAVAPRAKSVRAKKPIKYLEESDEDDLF

Deoxyribonuclease-1 = Deoxyribonuclease-1 (Bos taurus, UniProt P00639); test: Inhibition of bovine pancreas DNase 1 assessed as undigested supercoiled pBR322 DNA concentration; method in brief: as §1
Chain of Deoxyribonuclease-1 (P00639 whole entry): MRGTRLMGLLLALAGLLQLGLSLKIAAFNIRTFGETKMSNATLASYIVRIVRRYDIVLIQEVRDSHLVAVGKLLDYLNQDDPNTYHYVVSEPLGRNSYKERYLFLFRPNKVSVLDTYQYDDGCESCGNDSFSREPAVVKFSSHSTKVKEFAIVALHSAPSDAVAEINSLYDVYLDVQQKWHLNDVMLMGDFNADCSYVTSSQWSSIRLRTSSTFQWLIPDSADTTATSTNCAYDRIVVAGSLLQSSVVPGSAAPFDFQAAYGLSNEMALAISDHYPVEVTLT

DNA ligase = biological target: T3, DNA ligase (Enterobacteria phage T4, UniProt P00970); test: Inhibition of T4 ligase from bacteriophage infected Escherichia coli assessed as ligation of supercoiled pBR322 DNA; design: species or system Tequatrovirus T4
T3 sequence (P00970 whole entry): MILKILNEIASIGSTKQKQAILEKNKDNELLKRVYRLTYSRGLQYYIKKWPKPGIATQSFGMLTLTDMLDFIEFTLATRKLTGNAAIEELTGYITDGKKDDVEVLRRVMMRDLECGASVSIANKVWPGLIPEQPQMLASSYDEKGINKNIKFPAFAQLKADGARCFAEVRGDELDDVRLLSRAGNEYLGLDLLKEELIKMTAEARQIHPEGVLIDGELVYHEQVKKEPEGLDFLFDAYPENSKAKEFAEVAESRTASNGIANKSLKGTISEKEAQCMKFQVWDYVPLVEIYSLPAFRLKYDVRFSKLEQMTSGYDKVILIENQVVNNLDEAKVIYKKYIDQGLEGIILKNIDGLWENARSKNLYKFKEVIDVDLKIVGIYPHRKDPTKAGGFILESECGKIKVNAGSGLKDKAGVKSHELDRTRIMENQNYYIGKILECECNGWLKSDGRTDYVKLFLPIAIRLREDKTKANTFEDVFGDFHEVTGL

[5] = Inhibition of Arthrobacter luteus AluI assessed as undigested supercoiled pBR322 DNA concentration; design: species or system Cellulosimicrobium cellulans; method in brief: as §1
[6] = biological target: T4, Type II restriction enzyme HindIII (Haemophilus influenzae (strain ATCC 51907 / DSM 11121 / KW20 / Rd), UniProt P43870); test: Inhibition of Haemophilus influenzae Hind 3 assessed as undigested supercoiled pBR322 DNA concentration; method in brief: as §1
T4 sequence (P43870 whole entry): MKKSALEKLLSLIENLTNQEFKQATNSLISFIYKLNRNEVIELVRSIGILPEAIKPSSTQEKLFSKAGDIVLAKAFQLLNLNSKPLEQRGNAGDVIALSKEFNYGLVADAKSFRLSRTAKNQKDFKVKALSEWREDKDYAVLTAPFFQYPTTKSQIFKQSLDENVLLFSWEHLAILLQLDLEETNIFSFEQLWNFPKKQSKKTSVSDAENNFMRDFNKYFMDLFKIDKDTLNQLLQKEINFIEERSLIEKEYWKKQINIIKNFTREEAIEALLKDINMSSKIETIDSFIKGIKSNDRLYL

[7] = biological target: T5, Type II restriction enzyme PstI (Providencia stuartii, UniProt P00640); test: Inhibition of Providencia stuartii Pst 1 assessed as undigested supercoiled pBR322 DNA concentration; method in brief: as §1
T5 sequence (P00640 whole entry): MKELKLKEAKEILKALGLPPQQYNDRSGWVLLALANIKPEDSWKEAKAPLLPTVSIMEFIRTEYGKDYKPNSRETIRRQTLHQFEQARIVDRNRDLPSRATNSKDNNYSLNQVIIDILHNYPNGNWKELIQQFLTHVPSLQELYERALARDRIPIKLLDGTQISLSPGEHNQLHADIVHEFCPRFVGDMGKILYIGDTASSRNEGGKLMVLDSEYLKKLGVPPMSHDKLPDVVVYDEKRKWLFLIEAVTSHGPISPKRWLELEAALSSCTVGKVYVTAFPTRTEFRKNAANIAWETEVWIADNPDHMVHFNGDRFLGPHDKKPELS

IC50 [4]	SMILES	IC50 [1]	IC50 [2]	IC50 [3]	IC50 (DNA topoisomerase 1)	IC50 (Deoxyribonuclease-1)	IC50 (DNA ligase)	IC50 [5]	IC50 [6]	IC50 [7]
1 µM	COc1cccc2c1C(=O)c1c(O)c3c(c(O)c1C2=O)C[C@@](O)(C(=O)CO)C[C@@H]3O[C@H]1C[C@H](N)[C@H](O)[C@H](C)O1 [DOXORUBICIN]	25 µM	73 µM	> 200 µM	> 200 µM	> 200 µM	> 200 µM	24 µM	96 µM	> 200 µM
4 µM	C=C1NC(=O)C(C)C(CCC(C)C(=O)/C=C/C(C)=C/CC(C)CCCCCCC)OC(=O)[C@H](CC(OS(=O)(=O)O)C(N)=O)NC(=O)[C@@H](C)CNC1=O (some centres undefined) [TOPOSTATIN]	7 µM	> 250 µM	1 µM	17 µM	> 250 µM	> 250 µM	> 250 µM	17 µM	19 µM
	CC[C@@]1(O)C(=O)OCc2c1cc1n(c2=O)Cc2cc3ccccc3nc2-1 [CAMPTOTHECIN]	> 300 µM	> 300 µM	3 µM	27 µM	> 300 µM	> 300 µM	> 300 µM	> 300 µM	> 300 µM

SMILES	IC50 [4]	IC50 [1]	IC50 [2]	IC50 [3]	IC50 (DNA topoisomerase 1)	IC50 (Deoxyribonuclease-1)	IC50 (DNA ligase)	IC50 [5]	IC50 [6]	IC50 [7]
O=C1Oc2cc(O)ccc2/C1=C\c1ccc(O)cc1 [ISOAUROSTATIN]	> 400 µM	> 400 µM	> 400 µM	67 µM	> 400 µM	> 400 µM	> 400 µM	> 400 µM	> 400 µM	> 400 µM
